# Experimental data pooled from the literature.
# Each line is one published result; the experiments were not run side by side.
# Target: Focal adhesion kinase 1 (PTK2, Homo sapiens, UniProt Q05397)
SMILES,read-out,technique,concentration,remaining binding [%]
N[C@H]1CCN(c2nccc(-c3cnn4ncccc34)n2)C1,binding,,1 µM,100
COc1ncc2cc3ccccc3nc2c1C#N,cell-free assay,competition with immobilised ligand,5 µM,100
O=C(N[C@H]1CCCCC/C=C\C2C[C@@]2(C(=O)O)NC(=O)[C@@H]2C[C@@H](Oc3ccncc3)CN2C1=O)OC1CCCC1 (some centres unmarked),binding,competition with immobilised ligand,1 µM,97
O=C(Nc1c[nH]nc1C(=O)NC1CCNCC1)c1cc(F)cc(F)c1,binding,competition with immobilised ligand,1 µM,91
COc1cccc(CNC(=O)c2nc3scc(COCc4ccc(C(=O)O)cc4)c3c(=O)[nH]2)c1,cell-free assay,competition with immobilised ligand,1 µM,100
CN(C)c1nccc(-c2cnc3ncccn23)n1,binding,,1 µM,100
COc1cc(-c2cn(C3CCc4ccccc4N(CC(F)(F)F)C3=O)nn2)ccc1-n1ccc(C)n1 (centres unmarked),cell-free assay,competition with immobilised ligand,1 µM,100
CNC(=O)[C@@H]1CC[C@@H](n2c(-c3ccc4cnccc4c3)nc3ccc(C(=O)NCc4cccc(C(N)=O)c4)cc32)C1,binding,competition with immobilised ligand,1 µM,92
CC1CCCN1c1nccc(-c2cnn3ncccc23)n1 (centres unmarked),binding,,1 µM,100
Nc1ncc2c(n1)-c1c([nH]c3ccc(C#CC4CC4)cc13)CCCC2,binding,competition with immobilised ligand,1 µM,91
O=C(NCCCN1CCOCC1)c1ccc(Nc2nccc(-c3cc4ccccc4s3)n2)cc1,binding,competition with immobilised ligand,1 µM,100
C[C@@H]1CN(c2ccc3ncc(-c4ccc5[nH]nc(C6CC6)c5c4)n3n2)C[C@H](C)O1,binding,competition with immobilised ligand,0.5 µM,100
C[C@@H]1CCN(c2nccc(-c3cnn4ncccc34)n2)C1,binding,,1 µM,100
O=C(c1ccc(Nc2ncc(Cl)c(-c3cc4ccccc4s3)n2)cc1)N1CCC(N2CCCC2)CC1,binding,competition with immobilised ligand,1 µM,78
C=CC(=O)N1CCC(C(=O)NCC(=O)N2CCN(c3nc(-c4cnc(N)nc4C(F)F)nc(N4CCOCC4)n3)CC2)CC1,binding,competition with immobilised ligand,1 µM,100
CCOCCn1cc(C(=O)Nc2ccc(-n3nc(-c4cccnc4)cc3C(F)(F)F)cn2)ccc1=O,cell-free assay,competition with immobilised ligand,1 µM,100
CN(C)c1ncc(F)c(-c2cnn3ncccc23)n1,binding,,1 µM,100
N#Cc1ccccc1CSc1nnc2c(n1)[nH]c1ccccc12,binding,competition with immobilised ligand,10 µM,98
O=C(O)c1cc(-c2ccc(C3CCNCC3)cc2)c2ccc(-c3ccc(C(F)(F)F)cc3)cc2c1,cell-free assay,competition with immobilised ligand,1 µM,100
Cc1cc(-c2cc(C(F)(F)F)ccc2O[C@H]2C[C@@]2(CNS(=O)(=O)c2ccc([N+](=O)[O-])cc2)c2ccc(F)cc2F)[nH]n1,cell-free assay,competition with immobilised ligand,0.3 µM,22
Cc1c(C(=O)O)cc(-c2ccc(C3CCNCC3)cc2)c2ccc(-c3ccc(C(F)(F)F)cc3)cc12,binding,competition with immobilised ligand,1 µM,100
O=C(c1ccc(Nc2nccc(-c3cc4ccccc4s3)n2)cc1)N1CCC(N2CCCC2)CC1,binding,competition with immobilised ligand,1 µM,81
FC(F)(F)Oc1cccc(-c2cnc3ccc(-c4ccncc4)nn23)c1,cell-free assay,competition with immobilised ligand,5 µM,83
